Here are results for 167 variants from the RNAGym collection of RNA variant scans (doi:10.1126/science.aae0568).

To fix the notation:
B1: tRNA (parent)
chain: GUUCCGUUGGCGUAAUGGUAACGCGUCUCCCUCCUAAGGAGAAGACUGCGGGUUCGAGUCCCGUACGGAACG

Variants at the floor of the assay were thinned out.

In the series the parent is B1. Put plainly: yeast fitness relative to wild type (ratio to wild type); higher = fitter; tRNA-Arg(CCU), competitive growth, 37 C, YPD. Put shortly:
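A pool of Saccharomyces cerevisiae strains, each with a tRNA-Arg(CCU) gene variant at the native genomic locus, was competed in YPD at 37°C for 24 hours across six parallel replicates. The variants had been chemically synthesised at a 3% per-site mutation rate over 69 sites, and gene amplicons before and after competition were read by 100-nucleotide paired-end sequencing. Darwinian fitness relative to wild type rested on changes in genotype frequencies. Genotypes required ≥ 100 starting reads, and estimates < 0.5 were set to 0.5.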
Turning to G12A C49U C62U, the yeast fitness was determined as 0.68.

As to C49U G67A, the yeast fitness is 0.879.

U59G A65C: the yeast fitness stood at 0.558.

Take U8G A45C C49U: the yeast fitness was no more than 0.5.

For G41C C46A C62G, the yeast fitness came to 0.551.

As for A20G A21U, the yeast fitness turned out to be 0.782.

Turning to U7G C11G U32A U53G, the yeast fitness is no more than 0.5.

As for C22G C27G C31G C61G A69C, the yeast fitness is no more than 0.5.

A42G U59G U64C C66G: the yeast fitness was no more than 0.5.

As to G12C A14C A15G A37C A57U, the yeast fitness came out at 0.682.

Consider G25A C46U A57U, for which the yeast fitness was determined as 0.965.

Turning to U35C G48C C55U G56A, the yeast fitness was found to be 0.573.

G25U C30U A40U: the yeast fitness was no more than 0.5.

For U16A U35C C61G A65G, the yeast fitness was no more than 0.5.

Turning to C11A C34A G58C, the yeast fitness is no more than 0.5.

As to C22U C24U G50C, the yeast fitness came to 0.618.

As to C11G A20C C49G, the yeast fitness was no more than 0.5.

U7C C11U: the yeast fitness was found to be 0.886.

In the case of C5U C62G G63C A65U, the yeast fitness was no more than 0.5.

For the variant C5A C31G C46A, the yeast fitness was 0.54.

For the variant C4U G6A C62G, the yeast fitness is 0.54.

Regarding U2G G9C A20G A42C C46G C49U G68A A70U, the yeast fitness is no more than 0.5.

A14C G58A C61A C62G: the yeast fitness was no more than 0.5.

For the variant A14G C31U C49U, the yeast fitness was determined as 0.809.

For U7A A45C U47A G68A, the yeast fitness is no more than 0.5.

Consider A20C C34A, for which the yeast fitness worked out at 0.674.

On to A14U A20C C24A, for which the yeast fitness worked out at 0.554.

With G48A G51C C60A U64C, the yeast fitness is 0.853.

In the case of G25C C31U U32A C49U, the yeast fitness was no more than 0.5.

In the case of C22A A43U C60A, the yeast fitness was no more than 0.5.

For U2G C5A G23A U28C U59C C60G, the yeast fitness was no more than 0.5.

For C22G G52C G68C, the yeast fitness was no more than 0.5.

For the variant G48C C55G, the yeast fitness came out at 0.78.

Regarding G51A U53G G68A, the yeast fitness is no more than 0.5.

As to G25C C31U G68U, the yeast fitness worked out at 0.587.

With A43U C46U C49U, the yeast fitness was 0.731.

On to U2C A14G A42C, for which the yeast fitness stood at 0.575.

As for G12C A21C, the yeast fitness came to 0.638.

Regarding U2A G6A U7C G25A A36U C60A C62G, the yeast fitness is no more than 0.5.

For C4A A65U C66A, the yeast fitness was no more than 0.5.

With U16C C29U, the yeast fitness was 0.738.

Turning to U16A G39A C60G A70G, the yeast fitness was no more than 0.5.

C5U G48C: the yeast fitness came to 0.853.

As to A21G G41A A42C A57C A69G, the yeast fitness worked out at 0.686.

U28G C66U: the yeast fitness stood at 0.778.

In the case of G51C A57C, the yeast fitness turned out to be 0.551.

Consider G41A A43C C66U, for which the yeast fitness came to 0.517.

In the case of C4U A45U A69C, the yeast fitness was found to be 0.79.

Regarding G10A C24U C55U C66U, the yeast fitness turned out to be 0.52.

As for C5G C11U G67C, the yeast fitness amounted to 0.699.

As for C4U A36C A45C, the yeast fitness was no more than 0.5.

On to U2C A15G A69C, for which the yeast fitness was 0.691.

Take G6A G39A G41A A65G: the yeast fitness worked out at 0.613.

For the variant U7C C55A G67A, the yeast fitness is no more than 0.5.

For the variant G6A C27A G50A A69U, the yeast fitness was 0.542.

Turning to U8C A43C C49G A57G, the yeast fitness is no more than 0.5.

With A20U C27G C30G A43G A65C G68C, the yeast fitness is no more than 0.5.

Turning to G6C C11G G48C A57G U59A C60A, the yeast fitness is no more than 0.5.

Regarding C4A A57C, the yeast fitness was 0.57.

Consider U3A C46U C49U U53C, for which the yeast fitness is no more than 0.5.

As for U2G C60G A69U, the yeast fitness was no more than 0.5.

As for C27A U32G C62U A70C, the yeast fitness is 0.547.

With A40C A42G A43G C49A G52A, the yeast fitness is no more than 0.5.

In the case of U2C C29A A43G, the yeast fitness came to 0.603.

Regarding U19A C22G C34U A42G A43G A70U, the yeast fitness is no more than 0.5.

Regarding C4G U7A G10C A20C C46G, the yeast fitness was no more than 0.5.

A20U U35C A36G: the yeast fitness was 0.592.

Regarding G25C A70G, the yeast fitness came out at 0.873.

With A20U A42C A57C, the yeast fitness is no more than 0.5.

G6A G39C A45G: the yeast fitness is no more than 0.5.

As for A15G A37U C62A, the yeast fitness was no more than 0.5.

Take A57G U64A: the yeast fitness was found to be 0.755.

For A37G C60G G68A, the yeast fitness was no more than 0.5.

Turning to C11U A65C, the yeast fitness was 0.933.

Consider C5U C22U, for which the yeast fitness is 0.792.

As for C5G G44C C49G A69U, the yeast fitness is no more than 0.5.

Regarding A14G U47G, the yeast fitness amounted to 0.516.

For the variant A15C C27U, the yeast fitness was found to be 0.724.

With C29G G48A A69U, the yeast fitness amounted to 0.542.

U26A A43U A70U: the yeast fitness stood at 0.838.

Regarding A36G G41A C60G A65G, the yeast fitness is no more than 0.5.

Turning to C61A, the yeast fitness amounted to 0.707.

In the case of C11U C46U A70G, the yeast fitness was found to be 0.786.

As for U35C C49G, the yeast fitness is 0.883.

For the variant U26A C61U, the yeast fitness was 0.817.

For the variant C49G U53A, the yeast fitness amounted to 0.627.

With G10C C11G C22U C34G A69C, the yeast fitness turned out to be 0.589.

Regarding A15C C49A, the yeast fitness stood at 0.637.

For the variant G12U G44C, the yeast fitness was found to be 0.766.

For C4G A36U U53A G68A A69G, the yeast fitness is no more than 0.5.

Consider G41A U54C, for which the yeast fitness turned out to be 0.814.

Take G23A A45C: the yeast fitness is 0.846.

As to U13A C33G U54A U59A, the yeast fitness was no more than 0.5.

Take U8G C22U G23A C24G A43U: the yeast fitness was no more than 0.5.

With G9C C24G C60U U64A, the yeast fitness was no more than 0.5.

Regarding G23A A42C C60U C61G, the yeast fitness was no more than 0.5.

Consider A20G C22U C31G C66U, for which the yeast fitness was no more than 0.5.

Turning to A15C A70G, the yeast fitness is 0.795.

For C11G C34U G44C G50C U53C, the yeast fitness was no more than 0.5.

Turning to U8G A20U C62A, the yeast fitness was found to be 0.624.

As to C24A C27U C61A, the yeast fitness was no more than 0.5.

With G10A C30U C33G U64C, the yeast fitness is 0.662.

For the variant A57U G68A, the yeast fitness worked out at 0.658.

Take C5G A20C U28C C29A A36U A40U C49G: the yeast fitness is no more than 0.5.

In the case of U3A C29G, the yeast fitness was 0.575.

For G25C C27A G51A, the yeast fitness amounted to 0.549.

Turning to U3G C5U C62A, the yeast fitness was no more than 0.5.

Take G9A G10C C11U U16G G41A G48A A65U: the yeast fitness is no more than 0.5.

As for G17A A42G A70C, the yeast fitness is no more than 0.5.

For the variant C22G U47C G50A, the yeast fitness is no more than 0.5.

Take G12A A15C C27G C49G: the yeast fitness was no more than 0.5.

Take G41A A45U G56C: the yeast fitness came out at 0.546.

Turning to U54C G56C G58A, the yeast fitness was 0.55.

U2C G51A A69U: the yeast fitness is no more than 0.5.

In the case of C4G U7G G12C A20U U28G, the yeast fitness was no more than 0.5.

For the variant U16C A40U A57C, the yeast fitness is no more than 0.5.

With A42G G44C A57C, the yeast fitness was no more than 0.5.

Consider G48C G52C G63C, for which the yeast fitness was no more than 0.5.

Regarding C29G C46U A70U, the yeast fitness came to 0.618.

With G23U C24G C62A, the yeast fitness is no more than 0.5.

Regarding C5A A15G C24G C29U C34G U35C C46G, the yeast fitness was 0.527.

Consider A42C G67C, for which the yeast fitness came out at 0.829.

For G18C G23C G39A C55A, the yeast fitness amounted to 0.696.

Consider U13A A20U C31G C34U G67U, for which the yeast fitness is no more than 0.5.

Consider G17A A40U G58C, for which the yeast fitness stood at 0.672.

Regarding G25C C29A, the yeast fitness is 0.696.

For the variant G6A A21G U32C U59G C66U A70C, the yeast fitness was no more than 0.5.

As to C4U G51C G58A U59G, the yeast fitness is no more than 0.5.

On to C62A A70U, for which the yeast fitness turned out to be 0.858.

Regarding C29A C46U A70G, the yeast fitness was 0.711.

As to A21U C31U G52A, the yeast fitness was 0.602.

Turning to A36C G44C G51C, the yeast fitness is no more than 0.5.

For C4G C11A G17A A20G C27U A43U C49G C60U, the yeast fitness was no more than 0.5.

For G25C U28C C55A, the yeast fitness stood at 0.539.

With C30U A57G C60G, the yeast fitness is no more than 0.5.

Consider G10A A14U U19A G23C C29A C66A, for which the yeast fitness was no more than 0.5.

As to G17A C22U A43U, the yeast fitness worked out at 0.639.

As for C11U U59A U64G, the yeast fitness was no more than 0.5.

Turning to C4A G10A U28A C55G, the yeast fitness is no more than 0.5.

Regarding C34A A36G, the yeast fitness is 0.741.

Consider A21G C22U G41C, for which the yeast fitness is 0.66.

As for A42U C61G, the yeast fitness came to 0.686.

Take U3A C24U G39A C55A: the yeast fitness was no more than 0.5.

For the variant G9A U13A C46U, the yeast fitness was found to be 0.708.

On to G25C A43U G50A A70C, for which the yeast fitness was no more than 0.5.

Regarding G6C A20G A42U, the yeast fitness is 0.63.

As for C29G C33U U35C G38A, the yeast fitness was no more than 0.5.

For the variant G6A C24A G38A G39C G52A, the yeast fitness worked out at 0.625.

Take A15G G48A A70C: the yeast fitness is 0.748.

For the variant C24U C33U G48A C61U, the yeast fitness is no more than 0.5.

Regarding A36U G39A A45G, the yeast fitness is no more than 0.5.

As to A15U C24G G68A, the yeast fitness was no more than 0.5.

Take U2A G9A G48C G50A: the yeast fitness was no more than 0.5.

For G17A C31U U35C A57G C62U, the yeast fitness was no more than 0.5.

As for U3G G6A A36U G48C G52C A57U C60G, the yeast fitness turned out to be 0.569.

For the variant A36C U59C A65G, the yeast fitness was no more than 0.5.

For U19C C46G, the yeast fitness is 0.943.

For the variant C33U A36C A70G, the yeast fitness is no more than 0.5.

For C29A A43U, the yeast fitness was 0.585.

Take U3C U16G U19A A43C C49U A57U: the yeast fitness was no more than 0.5.

For U8G G10A C60U, the yeast fitness came to 0.585.

Take G9A U26G C46U: the yeast fitness was determined as 0.726.

Consider C30G A43U G48C C55A G63A, for which the yeast fitness is no more than 0.5.

As to A14C G48A G58A, the yeast fitness worked out at 1.04.

As for G6A A42G U64C, the yeast fitness is 0.629.

On to G23C C30G A70G, for which the yeast fitness was no more than 0.5.

G52A G58A A65G: the yeast fitness stood at 0.684.
